How the values were obtained:
[1] = system: dermal fibroblasts (BJ ATCC CRL-2522); assay: MTT antiproliferative assay on normal cells, 72 h exposure; type: cell-based, human; conditions: read-out: IC50 Fibroblast
How it was run: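 Human BJ dermal fibroblasts were grown in DMEM at 37°C under humidified 5% CO2. Cells were detached with 0.25% trypsin/0.53 mM EDTA, counted by trypan blue, seeded in 96-well plates and left 24 h to attach, then exposed to test compound or no drug for 72 h. IC50 was taken from a logarithmic trend line.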

neuroblastoma SH-SY5Y = assay: MTT antiproliferative assay, 72 h exposure; type: cell-based, human
How it was run: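 SH-SY5Y cells were kept in 1:1 EMEM/F12 with 10% FBS at 37°C under 5% CO2. After trypsin/EDTA detachment and trypan-blue counting, cells were plated in 96-well format and allowed 24 h to attach. They were then incubated ±test compound for 72 h. IC50 was derived from a logarithmic trend line of the cytotoxicity plots.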

What does the source list for `CC(=O)O.CCN(CC)CC[n+]1ccc2c(C)c3[nH]c4ccc(O)cc4c3c(C)c2c1` [Compound 3]?
IC50 [1]: 303 ± 1 nM; % SH-SY5Y 10µM (percentage inhibition) (neuroblastoma SH-SY5Y; 10 µM, 72 h exposure): 74.22 ± 0.025%; % SH-SY5Y 50µM (percentage inhibition) (neuroblastoma SH-SY5Y; 50 µM, 72 h exposure): 78.23 ± 0.057%; IC50 (neuroblastoma SH-SY5Y; read-out: IC50 SH-SY5Y, MTT, 72 h): 1060 ± 190 nM
